Results taken from BindingDB's records for doi:10.1016/j.bmcl.2013.07.029 (Vanderbilt University Medical Center, 2013).

Biological target: Metabotropic glutamate receptor 1 (Homo sapiens, UniProt Q13255)
Experiment: Negative allosteric modulation of human mGlu1 receptor expressed in HEK293A TREx cells assessed as calcium flux after 45 mins
Method in brief: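 HEK293A TREx cells stably expressing human mGlu1 were induced overnight with 50 ng/mL tetracycline at 37 °C. Ten-point 1:3 compound series were added for 2.3 min, then an EC20 of glutamate, then an EC80 of glutamate 1.9 min later. Ca2+ flux was read for 1.7 min. Values are the average of n ≥ 3.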

Metabotropic glutamate receptor 1, sequence (Q13255 whole entry): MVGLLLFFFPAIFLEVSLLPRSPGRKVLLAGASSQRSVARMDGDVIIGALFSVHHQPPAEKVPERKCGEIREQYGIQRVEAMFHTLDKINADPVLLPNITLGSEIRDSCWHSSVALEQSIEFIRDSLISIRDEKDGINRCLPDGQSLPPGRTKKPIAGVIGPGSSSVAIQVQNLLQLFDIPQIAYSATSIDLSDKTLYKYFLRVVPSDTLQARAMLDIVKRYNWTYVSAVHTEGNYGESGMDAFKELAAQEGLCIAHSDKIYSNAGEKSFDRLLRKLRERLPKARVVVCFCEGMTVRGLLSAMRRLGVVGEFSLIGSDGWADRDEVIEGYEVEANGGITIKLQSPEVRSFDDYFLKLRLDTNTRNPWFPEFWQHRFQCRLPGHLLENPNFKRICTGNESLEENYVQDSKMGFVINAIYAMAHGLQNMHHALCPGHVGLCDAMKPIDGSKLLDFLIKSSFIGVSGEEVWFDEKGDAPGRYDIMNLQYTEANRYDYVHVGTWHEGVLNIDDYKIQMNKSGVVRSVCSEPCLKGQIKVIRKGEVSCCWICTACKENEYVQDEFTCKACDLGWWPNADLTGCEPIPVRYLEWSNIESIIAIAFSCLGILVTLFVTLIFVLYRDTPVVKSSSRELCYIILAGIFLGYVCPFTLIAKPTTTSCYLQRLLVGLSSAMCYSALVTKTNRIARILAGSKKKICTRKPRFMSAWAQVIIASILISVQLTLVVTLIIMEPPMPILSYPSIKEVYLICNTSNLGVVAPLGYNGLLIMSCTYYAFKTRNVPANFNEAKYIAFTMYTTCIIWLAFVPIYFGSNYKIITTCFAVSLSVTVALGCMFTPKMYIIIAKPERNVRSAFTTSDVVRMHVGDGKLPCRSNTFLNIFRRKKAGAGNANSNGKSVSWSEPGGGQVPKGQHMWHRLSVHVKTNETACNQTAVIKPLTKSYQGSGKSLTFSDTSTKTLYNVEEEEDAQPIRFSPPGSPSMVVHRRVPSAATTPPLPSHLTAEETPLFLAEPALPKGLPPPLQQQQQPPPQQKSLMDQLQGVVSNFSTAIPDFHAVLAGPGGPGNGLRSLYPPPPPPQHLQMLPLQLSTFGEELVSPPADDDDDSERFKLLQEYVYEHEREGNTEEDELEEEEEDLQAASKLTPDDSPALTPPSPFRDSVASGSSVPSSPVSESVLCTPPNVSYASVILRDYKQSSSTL

Row | SMILES | IC50 [µM]
1 | CC(C)(C)CC(=O)N1C[C@@H]2CN(c3ccccn3)C[C@@H]2C1 | > 31.6
2 | CC(C)(C)C(=O)N1C[C@@H]2CN(c3ccccn3)C[C@@H]2C1 | > 31.6
